Data as given in article PMC3841656 (Pharmaceutical Research, 2013).

Columns and labels:
Format in all cases: physicochemical
[1] = Solubility in PEG400 under dry conditions; conditions: two tailed t-test, ambient vs dry
[2] = Equilibrium solubility in soybean oil; conditions: 37°C, HPLC
Outline: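 The drug was added in excess to triplicate sealed glass vials of soybean oil (2 g, later 1 g), vortexed and incubated at 37°C. Samples were taken at 24, 48 and 72 h or longer after centrifugation at 37°C, 2,800 g for 30 min. Supernatant (20–30 mg) was diluted in 66% v/v chloroform/methanol and quantified by C18 RP-HPLC-UV against a standard curve. Equilibrium was taken when consecutive 24-h points differed <10%; mean ± SD, n ≥ 3.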

[3] = Equilibrium solubility in PEG400, ambient conditions; conditions: PEG400, 37°C, ambient milieu (0.32% w/w water)
Outline: (§1)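 Excess drug was added to triplicate sealed glass vials of excipient (2 g, later 1 g) and held at 37°C with periodic vortexing. Vials were centrifuged at 37°C, 2,800 g for 30 min and sampled at 24, 48 and 72 h or longer. Supernatant (20–30 mg) was diluted in 7% v/v chloroform/methanol and analysed by C18 RP-HPLC-UV. Equilibrium was taken when consecutive 24-h samples differed <10%; mean ± SD, n ≥ 3.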

[4] = Equilibrium solubility in polysorbate 80; conditions: polysorbate 80, 37°C, HPLC
Outline: as §1

| Structure (SMILES) | equilibrium solubility in SBO [2] | equilibrium solubility in PEG400 [3] | other results |
| --- | --- | --- | --- |
| COc1ccc2c(c1)c(CC(=O)O)c(C)n2C(=O)c1ccc(Cl)cc1 [Indomethacin] |  |  | difference in PEG400 solubility between ambient and dry conditions [1]: no significant difference |
| CC(C)(Oc1ccc(CCNC(=O)c2ccc(Cl)cc2)cc1)C(=O)O [Bezafibrate] | less than the limit of detection |  |  |
| N[C@@H](Cc1cc(I)c(Oc2cc(I)c(O)c(I)c2)c(I)c1)C(=O)O [Levothyroxine] | less than the limit of detection |  |  |
| CCOc1nc2cccc(C(=O)O)c2n1Cc1ccc(-c2ccccc2-c2nnn[nH]2)cc1 [Candesartan] | less than the limit of detection | 13.8 ± 1.5 mg/g |  |
| COc1ccc(Cl)cc1C(=O)NCCc1ccc(S(=O)(=O)NC(=O)NC2CCCCC2)cc1 [Glibenclamide] | less than the limit of detection |  |  |
| C#C[C@]1(O)CC[C@H]2[C@@H]3CCc4cc(O)ccc4[C@H]3CC[C@@]21C [Ethinylestradiol] |  | high solubility | equilibrium solubility in PS80 [4]: high solubility |
| CC(C)(C)NC(=O)[C@@H]1C[C@@H]2CCCC[C@@H]2CN1C[C@@H](O)[C@H](Cc1ccccc1)NC(=O)[C@H](CC(N)=O)NC(=O)c1ccc2ccccc2n1 [Saquinavir] |  | high solubility |  |
